Experiments:
Adenosine receptor A1 = target: T1, Adenosine receptor A1 (Homo sapiens, UniProt P30542); assay: Binding affinity using [125I]ABA against human Adenosine A1 receptor
T1 sequence (P30542 whole entry): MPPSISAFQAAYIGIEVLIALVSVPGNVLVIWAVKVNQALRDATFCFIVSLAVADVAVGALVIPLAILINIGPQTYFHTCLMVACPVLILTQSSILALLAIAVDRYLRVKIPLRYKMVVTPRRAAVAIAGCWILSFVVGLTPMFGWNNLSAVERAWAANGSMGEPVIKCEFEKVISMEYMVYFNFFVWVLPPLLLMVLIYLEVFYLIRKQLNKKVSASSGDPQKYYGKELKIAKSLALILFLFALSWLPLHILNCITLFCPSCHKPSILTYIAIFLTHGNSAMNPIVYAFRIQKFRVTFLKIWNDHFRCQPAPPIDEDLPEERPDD

Adenosine receptor A3 [1] = target: T2, Adenosine receptor A3 (Homo sapiens, UniProt P0DMS8); assay: Binding affinity using [125I]ABA against human Adenosine A3 receptor
T2 sequence (P0DMS8 whole entry): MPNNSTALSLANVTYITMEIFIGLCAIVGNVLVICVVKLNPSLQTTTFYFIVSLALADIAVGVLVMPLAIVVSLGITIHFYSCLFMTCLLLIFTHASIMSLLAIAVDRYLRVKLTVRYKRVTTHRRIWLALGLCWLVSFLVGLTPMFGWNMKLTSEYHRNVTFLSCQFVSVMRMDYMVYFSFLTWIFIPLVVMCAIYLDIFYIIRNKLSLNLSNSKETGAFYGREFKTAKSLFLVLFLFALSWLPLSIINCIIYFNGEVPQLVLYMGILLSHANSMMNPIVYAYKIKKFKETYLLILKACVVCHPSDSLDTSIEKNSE

[2] = target: Adenosine receptors; A1 & A3 (Homo sapiens) (UniProt P30542+P0DMS8); assay: Ratio of binding affinity for human adenosine A1 and A3 receptors; assay type: protein assay
[3] = Tested for pKa value of compound; assay type: physicochemical
Adenosine receptor A3 [4] = target: T2, Adenosine receptor A3; assay: Inhibition of isoproterenol-stimulated cAMP accumulation in HEK 293 cells expressing human Adenosine A3 receptor; assay type: functional, cell-based, HEK293
Procedure, shortened: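 Functional assay in HEK 293 cells with recombinant human A3 receptors. Cells are stimulated with isoproterenol, and the drop in cAMP accumulation is measured over a concentration–response range. EC50 comes from the curve. Mean and SEM of three experiments, each run in duplicate.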

Ki (Adenosine receptor A1) | Ki (Adenosine receptor A3 [1]) | Ratio [2] | pKa [3] | EC50 (Adenosine receptor A3 [4]) | Structure (SMILES)
4600 nM | 72 nM | 64 |  |  | CNC(=O)[C@H]1O[C@@H](n2cnc3c(NCc4cccc(I)c4)ncnc32)[C@H](O)[C@@H]1N
7300 nM | 5.8 nM |  | 6.25 | 3.4 nM | CNC(=O)[C@H]1O[C@@H](n2cnc3c(NCc4cc(Cl)ccc4OCc4cc(C)no4)ncnc32)[C@H](O)[C@@H]1N
68 nM | 1.6 nM | 42 |  |  | CNC(=O)[C@H]1O[C@@H](n2cnc3c(NCc4cc(Cl)ccc4OCc4cc(C)no4)ncnc32)[C@H](O)[C@@H]1O
65 nM | 4.8 nM | 13 |  |  | CNC(=O)[C@H]1O[C@@H](n2cnc3c(NC)ncnc32)[C@H](O)[C@@H]1O
 | 120 nM | 194 |  |  | CNC(=O)[C@H]1O[C@@H](n2cnc3c(NC)ncnc32)[C@H](O)[C@@H]1N

Reference: ChEMBL document CHEMBL1145953 (J Med Chem, 2003)
